Data set [1] is described as follows: Inhibition of acetate buffer-initiated beta-hematin polymerization at 50 uM measured after 48 hrs relative to control. In outline:
(§1)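 Hemin chloride (4 mM in DMSO) was dispensed into plates with compound in DMSO (50-5 µM), in triplicate. Water or DMSO served as controls. Reaction was started with 0.2 M acetate buffer, pH 4.4, and run at 37 °C for 48 h. The pellet was centrifuged, washed twice with DMSO, dissolved in 0.2 N NaOH, diluted 1:2 in 0.1 N NaOH and read at 405 nm as % inhibition.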

Data set [2] can be described thus: Inhibition of acetate buffer-initiated beta-hematin polymerization measured after 48 hrs. In short, it runs like this: as §1
Data set [3] is described as follows: Cytotoxicity against mouse peritoneal macrophages assessed as growth inhibition after 48 hrs by MTT assay. It is filed as cell-based, Peritoneal macrophage. As to conditions: read-out: LD50. In outline: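 Murine peritoneal macrophages plated at 5 × 10^4 cells/well in DMEM with 5 mM L-glutamine, 10% FBS and antibiotics, then incubated overnight at 5% CO2. Compounds added at varied concentrations in duplicate wells, 48 h further incubation. Viability read by MTT reduction as % of untreated controls. LD50 taken by non-linear regression of % viability vs log concentration.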

A short description of data set [4]: Hemolytic activity in human RBC after 45 mins by spectrophotometric method. To be noted: red blood cells (erythrocytes). Type of data set: ADME, cell-based, Erythrocyte. In short, it runs like this: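 Human RBCs from 50% Alsever's solution were spun at 800g for 10 min and washed three times in saline. Compounds (5-5000 µM) were incubated with a 2% final RBC suspension at 37°C for 45 min. Released haemoglobin was read at 550 nm, with water as the 100% lysis control and saline as the negative control. Result given as the concentration lysing half the RBCs.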

The subject of data set [5] is Plasmodium berghei. The experiment in a line: Antimalarial activity against Plasmodium berghei ANKA infected in Balb/c mouse assessed as mouse survival time at 20 mg/kg, ip qd administered for 4 days starting from 2 hrs post infection (reference value: 6.8 +/- 0.7day). Type of data set: functional. In short, it runs like this: (§2)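 Male Balb-C mice (18-22 g, n=6 per group) infected i.v. via caudal vein with 10^6 P. berghei-infected RBC. Treatment started 2 h post-infection, once daily i.p. for 4 days. Compounds dissolved in DMSO (0.1 M stock), diluted with 2% Saline-Tween 20. Saline-treated controls. Survival time recorded relative to saline group. Parasitemia by Giemsa-stained smears at day 4. Mean±SD.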

In data set [6] the test system is Plasmodium berghei. The experiment in a line: Antimalarial activity against Plasmodium berghei ANKA infected in Balb/c mouse assessed as parasitemia at 20 mg/kg, ip qd administered for 4 days starting from 2 hrs post infection by Giemsa staining based microscopic method (reference value: 65.2 +/- 2.58%). Type of data set: functional.
The test system of data set [7] is Plasmodium berghei. The data set is described as follows: Antimalarial activity against Plasmodium berghei ANKA infected in Balb/c mouse assessed as mouse survival time at 25 mg/kg, ip qd administered for 4 days starting from 2 hrs post infection (reference value: 6.8 +/- 0.7day). Type of data set: functional. In short, it runs like this:
as §2

The test system of data set [8] is Plasmodium berghei. The data set is described as follows: Antimalarial activity against Plasmodium berghei ANKA infected in Balb/c mouse assessed as parasitemia at 25 mg/kg, ip qd administered for 4 days starting from 2 hrs post infection by Giemsa staining based microscopic method (reference value: 65.2 +/- 2.58%). Type of data set: functional.

What is called inhibition is how much of the control response was suppressed. High values mean a response far below the control, low ones a response near the control. The IC50 is the concentration at which inhibition is half-maximal. High values mean weaker potency, low ones greater potency. By HC50 is commonly meant the concentration giving 50% haemolysis. A higher HC50 goes with less damage to red cells. As for `CC(C)(C)NCc1ccc(Nc2ccnc3cc(Cl)ccc23)cc1.Cl`, the inhibition in data set [1] was determined as 98.6%. This compound also yielded an IC50 in data set [2] of 1.66 µM. Moreover, in data set [3], the CC50 at 48 h was found to be 47.1 µM. The compound also had a concentration for 50% haemolysis (HC50) at 0.75 h in data set [4] of 1.49 mM. For the same compound, the Time in data set [5] stood at 25.8 days. Also, in data set [6], the Activity is reported as 4%.
The compound `CCN(CC)CCCC(C)Nc1ccnc2cc(Cl)ccc12` (stereo unspecified) [CHLOROQUINE] gave an inhibition in data set [1] of 98.6%. Further, in data set [2], the IC50 was determined as 1.48 µM. Also, the HC50 at 0.75 h in data set [4] was greater than 1.5 mM. In addition, the Time in data set [7] came out at 29.4 days. The Activity in data set [8] is reported as 0.6%.
Turning to `CCN(CC)Cc1ccc(Nc2ccnc3cc(Cl)ccc23)cc1`, the inhibition in data set [1] was determined as 98.2%. In addition, in data set [2], the IC50 is 1.78 µM. The CC50 at 48 h in data set [3] came out at 42.4 µM. Besides, the HC50 at 0.75 h in data set [4] turned out to be 2.92 mM. For the same compound, the Time in data set [5] stood at 24.9 days. The Activity in data set [6] is 3.8%.
With `Clc1ccc2c(Nc3ccc(CN4CCOCC4)cc3)ccnc2c1`, the inhibition in data set [1] is 5.17%. Moreover, the IC50 in data set [2] is greater than 50 µM. The CC50 at 48 h in data set [3] stood at 36.2 µM. The HC50 at 0.75 h in data set [4] was found to be 0.591 mM.
